These results are taken from ChEMBL document CHEMBL2311377, “Trisubstituted thiophene analogues of 1-thiazolyl-2-pyrazoline, super oxidase inhibitors and free radical scavengers” (Bioorg Med Chem, 2013).

The target in series [1] is T1, Xanthine dehydrogenase/oxidase (Rattus norvegicus, UniProt P22985). Description: Inhibition of Wistar albino rat xanthine oxidase isolated from liver using xanthine as substrate incubated for 15 mins prior to substrate addition by spectrophotometric analysis. Summed up:
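Xanthine oxidase was prepared from perfused Wistar albino rat liver. The liver was homogenized in ice-cold 0.05 M phosphate (pH 7.8) with 0.1 mM EDTA and spun at 10,000g. The supernatant was precipitated with 60% ammonium sulfate, dialyzed against phosphate pH 6.8, and protein measured by Lowry. Enzyme was preincubated with compound in DMSO in phosphate pH 7.4 at room temperature for 15 min. Uric acid was read at 295 nm; inhibition was relative to DMSO-only control, and IC50 came from linear regression.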

Series [2] has as its system Radical scavenging activity. Put plainly: Antioxidant activity assessed as inhibition DPPH radical production after 15 mins by spectrophotometric analysis. It counts as functional. Summed up:
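Compounds at 1–50 in methanol were mixed with an equal volume of methanolic DPPH. Absorbance was compared with a control of DPPH plus methanol without compound, and results are given as percent radical scavenging.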
(The DPPH test is a chemical assay of radical scavenging.)

The target of series [3] is T1, Xanthine dehydrogenase/oxidase. Description: Competitive inhibition of Wistar albino rat xanthine oxidase isolated from liver using xanthine as substrate by Lineweaver-Burk plot analysis. Summed up:
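Inhibition type was assessed with the rat liver XO preparation by varying xanthine substrate across 1–5 and analysing by Lineweaver–Burk plot.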

pIC50: −log10 of the molar value.

T1 sequence (P22985 whole entry, the tested form may be a part): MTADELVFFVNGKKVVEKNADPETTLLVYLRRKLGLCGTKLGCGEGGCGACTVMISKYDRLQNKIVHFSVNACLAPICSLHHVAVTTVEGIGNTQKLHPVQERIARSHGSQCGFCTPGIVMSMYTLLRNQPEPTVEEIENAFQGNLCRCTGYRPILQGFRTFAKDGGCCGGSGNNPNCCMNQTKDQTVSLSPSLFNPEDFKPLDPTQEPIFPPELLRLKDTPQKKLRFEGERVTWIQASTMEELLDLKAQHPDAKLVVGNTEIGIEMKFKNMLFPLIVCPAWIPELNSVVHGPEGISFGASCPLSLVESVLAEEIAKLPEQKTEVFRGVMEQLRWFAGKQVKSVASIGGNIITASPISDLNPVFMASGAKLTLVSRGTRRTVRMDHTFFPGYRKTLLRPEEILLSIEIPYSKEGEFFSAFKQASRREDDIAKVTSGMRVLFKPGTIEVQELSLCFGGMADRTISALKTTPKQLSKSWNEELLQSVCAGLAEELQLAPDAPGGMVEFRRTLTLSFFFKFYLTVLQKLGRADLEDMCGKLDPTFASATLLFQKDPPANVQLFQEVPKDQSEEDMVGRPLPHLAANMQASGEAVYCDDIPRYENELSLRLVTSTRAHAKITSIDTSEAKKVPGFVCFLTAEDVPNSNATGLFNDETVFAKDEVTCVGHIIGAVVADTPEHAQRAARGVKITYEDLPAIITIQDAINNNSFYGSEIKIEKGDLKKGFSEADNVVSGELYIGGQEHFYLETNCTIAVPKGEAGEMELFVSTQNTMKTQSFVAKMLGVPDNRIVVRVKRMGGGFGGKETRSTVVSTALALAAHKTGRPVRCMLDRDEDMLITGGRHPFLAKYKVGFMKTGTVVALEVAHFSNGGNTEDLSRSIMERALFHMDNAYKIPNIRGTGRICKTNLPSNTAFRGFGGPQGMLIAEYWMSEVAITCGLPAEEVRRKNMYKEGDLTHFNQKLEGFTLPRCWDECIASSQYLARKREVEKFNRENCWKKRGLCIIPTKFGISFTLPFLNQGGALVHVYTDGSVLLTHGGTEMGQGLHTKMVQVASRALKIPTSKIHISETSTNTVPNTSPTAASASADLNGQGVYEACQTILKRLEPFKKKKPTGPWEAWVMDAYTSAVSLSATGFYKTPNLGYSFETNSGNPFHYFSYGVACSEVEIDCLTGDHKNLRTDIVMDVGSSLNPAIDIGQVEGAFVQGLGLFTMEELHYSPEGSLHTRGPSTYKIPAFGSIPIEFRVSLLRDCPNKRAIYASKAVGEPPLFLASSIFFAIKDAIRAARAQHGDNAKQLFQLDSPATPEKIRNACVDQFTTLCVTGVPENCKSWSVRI

As for `CCCCc1nc(Cl)c(C2CC(c3cc(Cl)sc3Cl)=NN2c2nc(-c3ccc(Cl)cc3)cs2)[nH]1` (configuration not stated), the pIC50 in series [1] is 4.59; in series [2], 4.50.

For the compound `CCCCc1nc(Cl)c(C2CC(c3cc(Cl)sc3SCc3ccccc3)=NN2c2nc(-c3ccc(Cl)cc3)cs2)[nH]1` (configuration not stated), the pIC50 in series [1] is 4.70; in series [2] it was 4.66.

Turning to `CCCCc1nc(Cl)c(C2CC(c3cc(Cl)sc3S(N)(=O)=O)=NN2c2nc(-c3ccc(Cl)cc3)cs2)[nH]1` (configuration not stated), the pIC50 in series [1] is 4.62; in series [2], 4.53.

Consider `Clc1ccc(-c2csc(N3N=C(c4cc(Cl)sc4Cl)CC3c3ccc(Cl)cc3)n2)cc1` (configuration not stated), for which the pIC50 was 4.44 in series [1] and 4.35 in series [2].

Take `Clc1ccc(-c2csc(N3N=C(c4cc(Cl)sc4SCc4ccccc4)CC3c3ccc(Cl)cc3)n2)cc1` (configuration not stated): the pIC50 in series [1] was 4.49; in series [2], 4.38.

Take `NS(=O)(=O)c1sc(Cl)cc1C1=NN(c2nc(-c3ccc(Cl)cc3)cs2)C(c2ccc(Cl)cc2)C1` (configuration not stated): the values for the pIC50 in series [1] and in series [2] were 4.47 and 4.37, respectively.

In the case of `Fc1ccc(C2CC(c3cc(Cl)sc3Cl)=NN2c2nc(-c3ccc(Cl)cc3)cs2)cc1` (configuration not stated), the pIC50 in series [1] and in series [2] was under 4.30 each time.

On to `Fc1ccc(C2CC(c3cc(Cl)sc3SCc3ccccc3)=NN2c2nc(-c3ccc(Cl)cc3)cs2)cc1` (configuration not stated), for which the pIC50 in series [1] and in series [2] was under 4.30 in each case.

Consider `NS(=O)(=O)c1sc(Cl)cc1C1=NN(c2nc(-c3ccc(Cl)cc3)cs2)C(c2ccc(F)cc2)C1` (configuration not stated), for which the pIC50 in series [1] and in series [2] was under 4.30 in each case.

`CN(C)c1ccc(C2CC(c3cc(Cl)sc3Cl)=NN2c2nc(-c3ccc(Cl)cc3)cs2)cc1` (configuration not stated): the pIC50 in series [1] is 5.03; in series [2], 4.68.

Turning to `CN(C)c1ccc(C2CC(c3cc(Cl)sc3SCc3ccccc3)=NN2c2nc(-c3ccc(Cl)cc3)cs2)cc1` (configuration not stated), in series [3], the “inhibition (INH)” value is listed as “Active”. Moreover, the pIC50 in series [1] was 5.21; in series [2] it was 4.81.

Consider `CN(C)c1ccc(C2CC(c3cc(Cl)sc3S(N)(=O)=O)=NN2c2nc(-c3ccc(Cl)cc3)cs2)cc1` (configuration not stated), for which the pIC50 in series [1] was 5.08; in series [2], 4.71.

Take `Oc1ncnc2[nH]ncc12` [ALLOPURINOL]: in series [1], the pIC50 was 5.22.

For `O=C1O[C@H]([C@@H](O)CO)C(O)=C1O` [ASCORBIC ACID], the pIC50 in series [2] was 4.94.

Broadly, the pIC50 is the negative decadic logarithm of the IC50, by convention in mol/L.
